Compounds with a hit are over-represented: about 2.6% of the library has one in this group of screens.
SENP6 inh – inhibitors of human SENP6 protease; Recombinant SENP6 catalytic domain, aminoluciferin luminescence; inhibition, % at 10 µM; 330,000 tested, 1.8% active; AID 2599;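 active = inhibition above about 50% at the single tested dose, limit read from the data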;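 note: plate controls were DMSO wells with enzyme for no effect and DMSO wells lacking enzyme for full effect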
SENP1 FRET inh – blocks the human SENP1 SUMO protease catalytic domain | Q9P0U3 | recombinant SENP1 catalytic domain, CyPet-SUMO1-YPet FRET cleavage | inhibition, % at 10 µM | 360,000 tested, 0.21% active | AID 624204;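 active = inhibition at least 30% at 10 µM, raw YFP signal under a set limit, fluorescence ratio 0.5 to 1.5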;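 note: 0% = enzyme with DMSO and 100% = no enzyme wells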
Target sequence (Q9P0U3 419-644 limits assumed): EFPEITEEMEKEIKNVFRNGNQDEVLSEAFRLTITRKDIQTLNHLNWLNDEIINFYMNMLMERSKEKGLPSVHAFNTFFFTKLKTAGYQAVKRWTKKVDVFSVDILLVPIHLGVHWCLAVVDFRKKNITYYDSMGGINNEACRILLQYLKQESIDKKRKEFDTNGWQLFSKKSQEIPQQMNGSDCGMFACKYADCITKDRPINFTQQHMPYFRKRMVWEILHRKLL
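System: Recombinant human SENP1 catalytic domain, His6-tagged | Incubation: Enzyme reaction for 50 min at room temperature, dark | Medium: Tris pH 8 with BME, BSA, NP40 and catalase | Also added: 25 nM SUMO1 FRET substrate | Compound: 10 µM single point, 0.5% DMSO | Measured by: FRET fluorescence in CFP and YFP emission channels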
SENP7 inh – inhibitors of human SENP7 protease; Q9BQF6; recombinant SENP7, Z-RLRGG-aminoluciferin luminescence, 40 min; inhibition, % at 5 µM; 330,000 tested, 1.5% active; AID 434973;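 active = inhibition above about 50% at the single test dose, limit read from the data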;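 note: plate controls were DMSO with enzyme for no effect and no enzyme buffer wells for full effect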
SENP8 block-1 – blocks the human protease SENP8; AID 2540; inhibition, % at 10 µM; 330,000 tested, 1.2% active; Q96LD8; purified SENP8, Z-RLRGG-aminoluciferin cleavage, luminescence; in the data active = inhibition above about 50%
Target sequence (Q96LD8 whole entry, looked up): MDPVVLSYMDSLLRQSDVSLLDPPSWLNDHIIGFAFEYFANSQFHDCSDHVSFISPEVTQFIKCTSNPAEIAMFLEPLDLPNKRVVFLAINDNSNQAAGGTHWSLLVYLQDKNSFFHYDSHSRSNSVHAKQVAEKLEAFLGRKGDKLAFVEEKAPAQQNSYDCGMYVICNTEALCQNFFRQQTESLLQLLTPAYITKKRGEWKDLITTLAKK
Platelet DG rel – platelet dense granule release activity; inhibition, %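 (compounds screened at 7.5 µM in platelet-rich plasma)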; human platelet-rich plasma, SFLLRN dense granule ATP release, luminescence; 300,000 tested, 0.22% active;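 active = mean replicate score, as percent of positive control, at or above 50; inconclusive = mean below 50 but at least one replicate at or above 50; inactive = mean and every replicate below 50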
SENP8 block-2 – blocks human SENP8 cleavage of Nedd8 substrate | Q96LD8 | recombinant SENP8, Nedd8 substrate fluorescence | inhibition, % at 20 µM | 360,000 tested, 0.64% active | AID 602440; in the data active = inhibition mostly above about 40%, no sharp cut-off; inactive = mostly below about 27%
SENP8 confirm – confirmation of human SENP8 protease inhibitors; shares compounds with SENP7 inh; 6,200 tested, 40% active; Recombinant SENP8, Z-RLRGG-aminoluciferin luminescence, 60 min; inhibition, % at 12.5 µM;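 active = mean inhibition across replicates above about 50%, limit read from the data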
SENP6 conf – human SENP6 inhibition, confirmed; shares compounds with SENP7 inh; inhibition, % at 12.5 µM; recombinant SENP6, Z-RLRGG-aminoluciferin luminescence; 6,200 tested, 58% active
SENP7 conf – confirmation of human SENP7 protease inhibitors; shares compounds with SENP7 inh; recombinant SENP7, Z-RLRGG-aminoluciferin luminescence, 40 min; inhibition, % at 12.5 µM; 6,200 tested, 69% active; AID 488917
Casp3 select – selectivity test for SENP inhibitors: human caspase-3 inhibition. shares compounds with SENP7 inh. purified caspase-3, Z-DEVD-aminoluciferin luminescence, 60 min. inhibition, % at 12.5 µM. 6,200 tested, 60% active;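 active = mean inhibition above about 50%, limit read from the data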;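 note: plate controls were enzyme with DMSO for no effect and wells without caspase-3 for full effect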
Target sequence (P42574 28-227 limits assumed): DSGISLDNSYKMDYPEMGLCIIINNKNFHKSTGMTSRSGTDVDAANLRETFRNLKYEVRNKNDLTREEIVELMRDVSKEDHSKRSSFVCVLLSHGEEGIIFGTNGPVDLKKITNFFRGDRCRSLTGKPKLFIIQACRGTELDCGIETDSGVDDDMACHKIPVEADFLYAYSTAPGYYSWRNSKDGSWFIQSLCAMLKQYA
SENP luc ctr – luminescence interference (SENP counter-screen). shares compounds with SENP7 inh. AID 488919. inhibition, % at 12.5 µM. 6,200 tested, 39% active. Pre-incubated SENP8/Z-RLRGG-aminoluciferin, luciferase luminescence interference;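 active = mean inhibition above about 50% when retested at one dose, limit read from the data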;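 note: plate controls were DMSO wells with completed reaction for no effect and substrate without enzyme for full effect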
Active calls of the source: *; i = inactive; u = inconclusive; x = no result given.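 Rule for the calls, unless noted: active = mean inhibition above about 50% in the one-dose retest (limit read from the data); inactive = the rest.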

SMILES | SENP6 inh | SENP1 FRET inh | SENP7 inh | SENP8 block-1 | Platelet DG rel | SENP8 block-2 | SENP8 confirm | SENP6 conf | SENP7 conf | Casp3 select | SENP luc ctr
CCOC(=O)c1sc(NC(=O)c2ccco2)nc1C | 59* | 3 | 54* | 9 | x | -49 | 6 | 6 | -6 | 5 | -3
CCCOC(=O)/C(=C\c1ccc([N+](=O)[O-])o1)NC(=O)c1ccccc1 | -21 | 1 | -11 | -15 | -2 | 35 | x | x | x | x | x
O=C(Nc1ccc(-c2n[nH]c(=S)o2)cc1)c1ccccc1Br | 80* | 2 | 20 | 49 | 5 | -154 | 57* | 54* | 80* | 74* | 62*
O=C(Nc1ccc(Cl)cc1)Nc1cccc(C(=O)O)c1 | 95* | 3 | 97* | 95* | 7 | 14 | 99* | 99* | 104* | 87* | 98*
CC1Cc2cc(/C=C3/SC(=S)NC3=O)ccc2O1 (stereo not given) | 74* | -14 | 2 | 67* | -22 | 22 | 11 | 76* | 84* | 47 | 0
O=C(O)c1ccc(-c2noc(-c3cccc(C(F)(F)F)c3)n2)cc1 | 58* | 1 | 4 | 41 | 4 | 13 | 54* | 56* | 80* | 56* | 54*
CCc1ccc(OCc2nc(-c3ccccn3)no2)c(Br)c1 | 93* | 2 | 91* | 90* | 5 | -2 | 95* | 96* | 101* | 87* | 79*
Cn1cccc1/C=C1\Cc2ccccc2C1=O | -8 | -34 | 93* | 92* | 36 | -256 | 66* | 91* | 99* | 93* | 36
Cc1ccc(N2C(=O)[C@@H]3[C@H](C2=O)C2CCCN2[C@@H]3C(=O)c2ccccc2)cc1 (stereo not given in full) | -15 | 77 | -1 | -7 | 0 | 11 | x | x | x | x | x
C[n+]1ccc(/C=C/c2ccccc2O)c2ccccc21 | 9 | -11 | 7 | 4 | -3 | 10 | x | x | x | x | x
COc1ccc(C(=O)c2nccc3cc(OC)c(OC)cc23)cc1OC | 89* | 24 | 92* | 95* | x | 65* | 86* | 92* | 81* | 49 | 2
O=C(Nc1ccc2c(c1)OCO2)c1cnc(Cl)c(Cl)c1 | 59* | 0 | 61* | 45 | x | 8 | 4 | 52* | 85* | 69* | 10
CCC(C)c1ccc(OCc2ccc(C(=O)O)o2)cc1 (stereo not given) | 95* | 2 | 80* | 94* | -1 | 14 | 3 | 98* | 102* | 48 | 98*
Cc1csc(NC(=O)c2ccoc2C)n1 | 90* | -7 | 89* | 75* | 9 | -19 | 82* | 82* | 96* | 93* | 82*
O=C(Nc1nc(=O)c2ccccc2s1)c1ccccc1 | 60* | -1 | 41 | 43 | 1 | 19 | 20 | 53* | 17 | 27 | 11
Cc1ccc2c(c1)nnn2C1CCN(CC(=O)Nc2ccc(F)cc2)CC1 | -12 | 2 | -7 | -8 | -1 | 14 | x | x | x | x | x
Cc1ccc(C(=O)OCC(=O)N2CCc3ccccc32)cc1 | 5 | 0 | 31 | -23 | -7 | 32 | x | x | x | x | x
CCc1ccc2cccc3c2c1N=CN3C | 57* | -7 | 27 | 41 | 16 | 84* | 15 | 21 | 15 | 3 | 3
Cc1cccc(N2C(=O)c3ccc(C(=O)Nc4c[nH]c(=O)[nH]c4=O)cc3C2=O)c1 | -7 | -2 | -2 | -1 | 3 | 22 | x | x | x | x | x
COc1ccccc1C(=O)N=c1sc2c(C)ccc(OC)c2n1C | 58* | -13 | 48 | 44 | 3 | -454 | 19 | 18 | 26 | 53* | 14
Nc1ccc2nn(-c3cccc4ccccc34)nc2c1 | 79* | -15 | 77* | 85* | -5 | -490 | -3 | 27 | 16 | 6 | 7
O=C(NC1CC2CCCC(C1)N2C(=S)Nc1ccccc1Cl)C1CC1 (stereo not given) | -6 | 4 | 2 | 8 | 4 | 7 | x | x | x | x | x
O=C(N/N=C/c1ccc(Cl)cc1Cl)c1cccc(F)c1 | 89* | 1 | 88* | 77* | 3 | 20 | -6 | 10 | 33 | 32 | 7
COc1cccc(/C=N/Nc2c(Cl)cncc2Cl)c1O | 76* | 4 | 62* | 66* | 8 | 15 | 74* | 71* | 90* | 65* | 72*
COc1ccc(NC(=O)c2cc3ccccc3cc2O)cc1 | 51* | -22 | 13 | 50 | 16 | 20 | 25 | 33 | 88* | 44 | 8
SMILES | SENP6 inh | SENP1 FRET inh | SENP7 inh | SENP8 block-1 | Platelet DG rel | SENP8 block-2 | SENP8 confirm | SENP6 conf | SENP7 conf | Casp3 select | SENP luc ctr
CC(C)C(=O)Nc1cccc(NC(=S)NC(=O)c2cccs2)c1 | -6 | 0 | 4 | -7 | -12 | 7 | x | x | x | x | x
Cc1csc(NC(=O)c2ccc(Br)s2)n1 | 55* | -2 | 26 | 30 | -6 | -19 | 46 | 43 | 77* | 48 | 26
COC(=O)Cc1ccc(NC(=S)NNC(=O)c2ccccc2Br)cc1 | -5 | 0 | 0 | -3 | -10 | 0 | x | x | x | x | x
CCOC(=O)c1sc(NC(=O)CN2C(=O)NC3(CCCCCCC3)C2=O)c(C(=O)OCC)c1C | -4 | -7 | -6 | -2 | -4 | -27 | x | x | x | x | x
Nc1nc2ccccc2n1C(=O)c1ccccc1 | 96* | -1 | 96* | 86* | 32 | 7 | 70* | 93* | 100* | 96* | 41
CCN(CC)S(=O)(=O)c1cccc(-c2nnc(-c3ccc(C)cc3)o2)c1 | 3 | 0 | 10 | 3 | 1 | 1 | x | x | x | x | x
COc1ccc(-n2nnc3c(=O)n(CC(=O)Nc4ccc5c(c4)OCCO5)cnc32)cc1OC | -7 | -2 | -10 | 3 | 4 | -74 | x | x | x | x | x
CCCNC(=O)C1(C)CCN1C(=O)C/C=C/c1ccccc1 (stereo not given) | x | 0 | x | x | x | 26 | x | x | x | x | x
COc1ccccc1/C=C/C(=O)N1CCC(c2ccccc2)C1 (stereo not given) | 32 | 0 | 3 | -14 | -4 | -29 | x | x | x | x | x
Cc1ccc2nc3n(c(=O)c2c1)CCCCC3 | -7 | 2 | 1 | -4 | 1 | 16 | x | x | x | x | x
Nc1c(C(=O)O)cnc2c(-c3ccc(Cl)cc3)cnn12 | 95* | -2 | 100* | 98* | 23 | -401 | 52* | 100* | 103* | 98* | 96*

Assay outcomes from PubChem.
